Tests used:
Type in all cases: functional
Cavia porcellus [1] = assay: Inhibition of Collagen-induced Thromboxane (TXB2) in guinea pig whole blood ex vivo by oral 30 mg/kg administration of test compound.
In short: (§1)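 Male Dunkin-Hartley guinea pigs (300-350 g), fasted overnight, dosed orally by gavage in 50% PEG 400/50% carboxymethylcellulose vehicle. Pentobarbitone anaesthesia 10 min before bleed at 1 h post-dose. Aortic blood was taken into citrate and stirred at 37 °C. Collagen (10 μg/mL) was added and incubated 5 min, then stopped with indomethacin. Plasma TxB2 was measured by RIA and normalized to 5.0×10^8 platelets/mL. Groups of ≥4 animals.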

Cavia porcellus [2] = assay: Inhibition of Collagen-induced serum Thromboxane (TXB2) in guinea pig whole blood ex vivo after 30 mg/kg oral administration of compound.; in short: as §1
Thromboxane-A synthase = target: T1, Thromboxane-A synthase (Homo sapiens, UniProt P24557); assay: Inhibition of Thromboxane B2 formation in collagen-stimulated human platelets in platelet rich plasma.
T1 sequence (P24557 whole entry): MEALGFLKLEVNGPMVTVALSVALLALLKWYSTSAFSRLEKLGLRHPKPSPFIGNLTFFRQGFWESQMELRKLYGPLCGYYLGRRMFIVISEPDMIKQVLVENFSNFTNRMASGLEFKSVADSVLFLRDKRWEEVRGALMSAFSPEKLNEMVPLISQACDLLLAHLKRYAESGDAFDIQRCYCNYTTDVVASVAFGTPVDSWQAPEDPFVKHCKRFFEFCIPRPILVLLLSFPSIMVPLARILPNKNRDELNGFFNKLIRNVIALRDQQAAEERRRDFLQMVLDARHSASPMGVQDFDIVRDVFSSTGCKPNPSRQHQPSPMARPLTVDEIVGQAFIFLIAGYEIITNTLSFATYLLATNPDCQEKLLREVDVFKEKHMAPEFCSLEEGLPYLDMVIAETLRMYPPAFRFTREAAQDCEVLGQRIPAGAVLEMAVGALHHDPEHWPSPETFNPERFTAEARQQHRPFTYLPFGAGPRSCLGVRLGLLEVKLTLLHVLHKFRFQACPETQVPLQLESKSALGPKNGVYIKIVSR

Cavia porcellus [3] = assay: Inhibition of Collagen-induced Thromboxane (TXB2) in guinea pig whole blood ex vivo after 1 hr of 30 mg/kg oral administration of compound.; in short: as §1
Cavia porcellus [4] = assay: Inhibition of Collagen-induced Thromboxane (TXB2) generation in guinea pig whole blood ex vivo by oral 10 mg/kg administration of test compound.; in short: as §1
Cavia porcellus [5] = assay: Inhibition of Collagen-induced serum Thromboxane (TXB2) in guinea pig whole blood ex vivo after 10 mg/kg oral administration of compound.; in short: as §1
Cavia porcellus [6] = assay: Inhibition of Collagen-induced Thromboxane (TXB2) in guinea pig whole blood ex vivo after 1 hr of 10 mg/kg oral administration of compound.; in short: as §1
Cavia porcellus [7] = assay: Inhibition of Collagen-induced serum Thromboxane (TXB2) generation in guinea pig whole blood ex vivo after 10 mg/kg oral administration of compound.; in short: as §1
Cavia porcellus [8] = assay: Dose-related effect was determined 1 hr after oral administration in guinea pig and expressed as ED50 value; in short: as §1
Cavia porcellus [9] = assay: Inhibition of Collagen-induced Thromboxane (TXB2) in guinea pig whole blood ex vivo after 1 hr of 30 mg/kg oral administration of compound; in short: as §1

| SMILES | IC50 (Thromboxane-A synthase) [nM] | Thromboxane B2 (TxB2) (Cavia porcellus [1]) [pg 0.1ml-1 500x10^3] | inhibition in vivo at 30 mg/kg (Cavia porcellus [2]) [%] | also measured |
| --- | --- | --- | --- | --- |
| O=C(O)c1ccc(OCCn2ccnc2)cc1 [DAZOXIBEN] |  | 674 | 54 | ED50 (Cavia porcellus [3]): 9.3 mg/kg |
| COc1ccc(COCC(Cn2ccnc2)OCCC/C=C/C(=O)O)cc1 (stereo unspecified) | 8330 | 1302 | 4 |  |
| COc1ccc(COCC(Cn2ccnc2)OCCCCC(C)(C)C(=O)O)cc1 (racemic) | 120 | 153 | 87 | ED50 (Cavia porcellus [3]): 3.4 mg/kg |
| CCOC(=O)/C=C/CCCOC(COCc1ccc(OC)cc1)Cn1ccnc1 (stereo unspecified) | 10000 |  |  |  |
| CCOC(=O)C(C)(C)CCCCOC(COCc1ccc(OC)cc1)Cn1ccnc1 (stereo unspecified) | 17600 | 55 | 97 | ED50 (Cavia porcellus [3]): 6.7 mg/kg |
| COc1ccc2c(c1)c(CC(=O)O)c(C)n2C(=O)c1ccc(Cl)cc1 [INDOMETHACIN] |  |  |  | Thromboxane B2 (TxB2) (Cavia porcellus [4]): 27 pg 0.1ml-1 500x10^3; inhibition in vivo at 10 mg/kg (Cavia porcellus [5]): 99%; ED50 at 10 mg/kg (Cavia porcellus [6]): < 10 mg/kg |
| COc1ccc(COC[C@H](Cn2ccnc2)OCCCCC(C)(C)C(=O)O)cc1 | 36 |  |  | inhibition in vivo at 10 mg/kg (Cavia porcellus [7]): 95%; Thromboxane B2 (TxB2) (Cavia porcellus [4]): 61.9 pg 0.1ml-1 500x10^3; ED50 (Cavia porcellus [8]): 1.4 mg/kg |
| COc1ccc(COCC(Cn2ccnc2)OCCCCCC(=O)O)cc1 (stereo unspecified) | 560 | 130 | 82 | ED50 (Cavia porcellus [3]): 10.5 mg/kg |
| COc1ccc(COCC(Cn2ccnc2)OCCCCC(=O)O)cc1 (stereo unspecified) | 730 | 1047 | 43 |  |

The next lines start with results.

| IC50 (Thromboxane-A synthase) [nM] | SMILES | Thromboxane B2 (TxB2) (Cavia porcellus [1]) [pg 0.1ml-1 500x10^3] | inhibition in vivo at 30 mg/kg (Cavia porcellus [2]) [%] | also measured |
| --- | --- | --- | --- | --- |
| 1430 | COc1ccc(COCC(CCCCCCC(=O)O)Cn2ccnc2)cc1 (stereo unspecified) | 1620 | -18 |  |
| 420 | COc1ccc(COC[C@@H](Cn2ccnc2)OCCCCC(C)(C)C(=O)O)cc1 | 572 | 71 | ED50 (Cavia porcellus [3]): 12 mg/kg |
| 750 | CCOC(=O)CCCCOC(COCc1ccc(OC)cc1)Cn1ccnc1 (stereo unspecified) | 2018 | -11 |  |
| 4000 | CCOC(=O)CCCCCCOC(COCc1ccc(OC)cc1)Cn1ccnc1 (stereo unspecified) | 2720 | 33 |  |
| 1000 | CCOC(=O)CCCCCCC(COCc1ccc(OC)cc1)Cn1ccnc1 (stereo unspecified) | 683 | 53 |  |
| > 20000 | COc1ccc(COCC(Cn2ccnc2)OCCCCCCC(C)(C)C(=O)O)cc1 (stereo unspecified) |  |  |  |
| 390 | CCOC(=O)CCC/C=C/CC(COCc1ccc(OC)cc1)Cn1ccnc1 (stereo unspecified) | 1265 | 23 |  |
| 1890 | COc1ccc(COCC(Cn2ccnc2)OCCCCCCC(=O)O)cc1 (stereo unspecified) | 923 | 25 |  |
| 120 | CCOC(=O)CCCCCOC(COCc1ccc(OC)cc1)Cn1ccnc1 (stereo unspecified) | 750 | 63 | ED50 (Cavia porcellus [9]): 13.5 mg/kg |
